Results taken from ChEMBL document CHEMBL1156820, “Novel highly potent and selective sigma 1 receptor antagonists related to spipethiane” (J Med Chem, 2010).
Activity calls are given as the source filed them.

Assays:
[1] = molecular target: Sigma non-opioid intracellular receptor 1 (Homo sapiens, UniProt Q99720); test: Displacement of [3H](+)-pentazocine from sigma1 receptor in human Jurkat cell membrane; assay type: cell membranes
[2] = Displacement of [3H]DTG from sigma2 receptor in rat cerebral cortex cell membrane; assay type: cell membranes
Summary of the method: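 Rat cerebral cortex membranes (100-200 μg protein) incubated with [3H]DTG (5 nM) and 300 nM (+)-pentazocine to mask σ1 sites, across a range of test concentrations, 2 h at 22 °C in 5 mM Tris/HCl pH 7.4. Nonspecific binding defined with 10 μM haloperidol. GF/B filtration, scintillation counting. Triplicates; Ki from two to three experiments.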

[3] = Selectivity for human sigma1 receptor over rat sigma2 receptor
Summary of the method: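 Selectivity ratio is the antilog of pKi(σ1) minus pKi(σ2). σ1 binding: Jurkat membranes with [3H](+)-pentazocine (8 nM). σ2 binding: rat cortex membranes with [3H]DTG (5 nM) plus 300 nM (+)-pentazocine. Both run 2 h at 22 °C in 5 mM Tris/HCl pH 7.4, nonspecific binding with 10 μM haloperidol.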

[4] = Antagonist activity at sigma2 receptor in guinea pig ileum longitudinal muscle assessed as inhibition of 5-HT-induced contractions; assay type: functional, tissue-based; conditions: Cavia porcellus
Summary of the method: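 Longitudinal muscle/myenteric plexus ileum segments from male guinea pigs (300-400 g), 1 g tension, Tyrode's at 37 °C gassed with 95% O2/5% CO2, 1 μM ketanserin present throughout. After 90 min equilibration, three noncumulative 5-HT concentration-response curves; the second is run with test compound. 5-HT contact 1 min, 20 min washes between doses; peak isotonic contraction recorded.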

[5] = system: MCF7; test: Growth inhibition of human MCF7 cells at 10 uM after 48 hrs by SRB assay; assay type: functional, cell-based
Summary of the method: (§1)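 MCF-7 or MCF-7/ADR cells seeded at 1 × 10⁴/well, dosed after 24 h with 10 μM compound for 48 h at 37 °C, 5% CO2. Fixed with cold TCA, stained with 0.4% SRB in 1% acetic acid, dye solubilized in 10 mM Tris, absorbance read at 520 nm. Percent inhibition given as mean ± SEM of three experiments.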

[6] = system: NCI/ADR-RES; test: Growth inhibition of human MCF7/ADR cells highly expressing sigma1 receptor at 10 uM after 48 hrs by SRB assay; assay type: functional, cell-based; summary of the method: as §1
[7] = Growth inhibition of human MCF7/ADR cells highly expressing sigma1 receptor after 48 hrs by SRB assay; assay type: functional; conditions: NCI/ADR-RES
Summary of the method: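 Cells seeded at 1 × 10⁴/well; after 24 h, compound (10 nM-10 μM) added in quadruplicate for 48 h at 37 °C, 5% CO2, with a time-zero plate read. TCA fixation, 0.4% SRB stain, absorbance at 520 nm. GI50 is the concentration halving net protein increase, interpolated from % growth versus log concentration; mean of triplicates.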

[8] = Cell cycle arrest in human MCF7/ADR cells highly expressing sigma1 receptor assessed as accumulation at G2/M phase at 10 uM after 48 hrs by propidium iodide staining based flow cytometry relative to control; assay type: functional; conditions: NCI/ADR-RES
Summary of the method: (§2)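 MCF-7 or MCF-7/ADR cells (3 × 10⁵/mL) held 48 h at 37 °C, 5% CO2 with 10 μM compound. Fixed in cold 70% ethanol for 15 min on ice, then stained 40 min at 37 °C with PI (50 μg/mL) plus RNase A (0.1 mg/mL) and 0.05% Triton X-100. Flow cytometry over 10000 events; one of three experiments shown.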

[9] = Cell cycle arrest in human MCF7/ADR cells highly expressing sigma1 receptor assessed as accumulation at G0/G1 phase at 10 uM after 48 hrs by propidium iodide staining based flow cytometry relative to control; assay type: functional; conditions: NCI/ADR-RES; summary of the method: as §2
[10] = Cell cycle arrest in human MCF7/ADR cells highly expressing sigma1 receptor assessed as accumulation at S phase at 10 uM after 48 hrs by propidium iodide staining based flow cytometry relative to control; assay type: functional; conditions: NCI/ADR-RES; summary of the method: as §2
[11] = system: Mus musculus; test: Analgesic effect in CD1 mouse at 1 mg/kg, sc by radiant heat tail flick test; assay type: functional, organism-based; design: dose 1 mg/kg
Summary of the method: (§3)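 Male CD-1 mice, 25-35 g. Radiant heat tail flick, IR source aimed at the lower third of the tail. Basal latency (2-3 s) is the mean of two trials 30 min apart. Drug 1 mg/kg sc or vehicle (DMSO 1%) given 30 min before morphine 5.0 mg/kg sc or saline. Read at 30, 60, 90 and 120 min after morphine; cutoff 12 s. Reported as %MPE, mean ± SEM, n=8; ANOVA with Student-Newman-Keuls.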

[12] = system: Mus musculus; test: Increase in morphine-induced analgesia in CD1 mouse at 1 mg/kg, sc administered 30 mins before morphine challenge measured after 60 to 120 mins post morphine challenge by radiant heat tail flick test; assay type: functional, organism-based; design: dose 1 mg/kg; summary of the method: as §3
[13] = system: MCF7; test: Cell cycle arrest in human MCF7 cells assessed as accumulation at S phase at 10 uM after 48 hrs by propidium iodide staining based flow cytometry relative to control; assay type: functional; summary of the method: as §2
[14] = system: MCF7; test: Cell cycle arrest in human MCF7 cells assessed as accumulation at G0/G1 phase at 10 uM after 48 hrs by propidium iodide staining based flow cytometry relative to control; assay type: functional; summary of the method: as §2
[15] = system: MCF7; test: Cell cycle arrest in human MCF7 cells assessed as accumulation at G2/M phase at 10 uM after 48 hrs by propidium iodide staining based flow cytometry relative to control; assay type: functional; summary of the method: as §2
[16] = system: NCI/ADR-RES; test: Induction of apoptosis in human MCF7/ADR cells highly expressing sigma1 receptor at 10 uM after 48 hrs by Annexin V staining based flow cytometry relative to control; assay type: functional
Summary of the method: (§4)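 MCF-7 or MCF-7/ADR cells (3 × 10⁵/mL) exposed to 10 μM compound for 48 h at 37 °C, 5% CO2. Stained with Annexin V-FITC (1:40) for 10 min at room temperature in binding buffer (10 mM Hepes pH 7.4, 140 mM NaCl, 2.5 mM CaCl2), then read by FACS. Reported as % Annexin V+ cells, mean ± SEM of three experiments.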

[17] = system: MCF7; test: Induction of apoptosis in human MCF7 cells at 10 uM after 48 hrs by Annexin V staining based flow cytometry relative to control; assay type: functional; summary of the method: as §4

Sigma non-opioid intracellular receptor 1, sequence (Q99720 whole entry): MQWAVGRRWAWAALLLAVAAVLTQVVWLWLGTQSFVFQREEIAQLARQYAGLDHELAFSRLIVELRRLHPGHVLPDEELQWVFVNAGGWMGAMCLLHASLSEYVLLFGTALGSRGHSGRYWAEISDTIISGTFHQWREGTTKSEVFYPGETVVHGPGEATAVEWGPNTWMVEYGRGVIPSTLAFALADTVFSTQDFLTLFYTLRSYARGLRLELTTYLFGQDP

| Structure (SMILES) | pKi [2] | Ki selectivity ratio (sigma2/sigma1) [3] | Ki [1] | IC50 [4] | Activity [5] | Activity [6] | further results |
| --- | --- | --- | --- | --- | --- | --- | --- |
| c1ccc(CN2CCC3(CCc4ccccc4O3)CC2)cc1 | 7.66 | 36 | – | – | – | – | pKi ([1]; jurkat): 9.21 |
| c1ccc(CN2CCC3(CCc4ccccc4C3)CC2)cc1 | 7.85 | 32 | 437 pM | > 10 µM | – | – | – |
| c1ccc(CN2CCC3(CC2)OCc2ccccc2S3)cc1 | 6.65 | 2510 | 89.1 pM | > 10 µM | inactive | Active | – |
| O=C1CC2(CCN(Cc3ccccc3)CC2)Oc2ccccc21 | 6.52 | 1440 | 209 pM | 7.2 µM | inactive | Active | GI50 [7]: 10 µM |
| c1ccc(CN2CCC3(CC2)OCc2ccccc2O3)cc1 | 6.64 | 2340 | 97.7 pM | 3.9 µM | inactive | Active | – |
| O=C1CC(C2CCN(CCc3ccccc3)CC2)Oc2ccccc21 (racemic) | 8.08 | 76 | – | – | inactive | Active | – |
| O=C1CC(C2CCN(Cc3ccccc3)CC2)Oc2ccccc21 (racemic) | 6.76 | 2630 | – | – | inactive | Active | Activity [8]: 23.3%; Activity [9]: 62.7%; Activity [10]: 14% |
| c1ccc(CN2CCC(C3CCc4ccccc4S3)CC2)cc1 (racemic) | 7.24 | 1000 | 57.5 pM | 8.4 µM | inactive | Active | – |
| O=C1CC(C2CCN(Cc3ccccc3)CC2)Sc2ccccc21 (racemic) | 5.81 | – | – | – | inactive | Active | Activity [11]: inactive; Activity [8]: 24.4%; Activity [9]: 61.5%; Activity [10]: 13.9%; Activity [12]: Active |
| O=C(CCCN1CCC(O)(c2ccc(Cl)cc2)CC1)c1ccc(F)cc1 [HALOPERIDOL] | 6.95 | – | – | – | – | – | – |
| c1ccc(CN2CCC3(CCc4ccccc4S3)CC2)cc1 [SPIPETHIANE] | 6.4 | 676 | 589 pM | 6.3 µM | inactive | Active | Activity [13]: 10%; Activity [8]: 24.8%; Activity [9]: 55.1%; Activity [10]: 20.1%; Activity [14]: 73%; Activity [15]: 17%; Activity [16]: 5.4%; Activity [17]: 2.7% |
